Our source for the IC50 and Activity values is ChEMBL document CHEMBL4138212, “Novel triazine dimers with potent antitrypanosomal activity” (Eur J Med Chem, 2018).

Experiment [1] has as its system Trypanosoma brucei brucei. Nature of the experiment: Antitrypanosomal activity against suramin-sensitive Trypanosoma brucei brucei Squib 427 after 72 hrs by resazurin dye-based fluorometric method. Format: functional, organism-based. To be noted: Squib 427, 72 h. In short, it runs like this:
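Bloodstream parasites in HMI-9 with 10% heat-inactivated FBS at 7×10⁴/mL were exposed to five 4-fold dilutions from 64 µg/mL for 72 h at 37 °C in 5% CO₂. IC₅₀ comes from % growth reduction versus controls, as the mean of at least two independent determinations.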

The test system of experiment [2] is Trypanosoma brucei rhodesiense. The experiment can be described thus: Antitrypanosomal activity against Trypanosoma brucei rhodesiense STIB-900 after 72 hrs by resazurin dye-based fluorometric method. Format: functional, organism-based. To be noted: STIB-900, 72 h. Put shortly: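 Parasites in HMI-9 with 10% heat-inactivated FBS at 2×10⁴/mL were exposed to five 4-fold dilutions from 64 µg/mL for 72 h at 37 °C in 5% CO₂. IC₅₀ comes from % growth reduction versus controls, as the mean of at least two independent determinations.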
For orientation: Alamar Blue is a resazurin reagent that responds to reducing activity.

For experiment [3], the system named is Trypanosoma cruzi. The experiment can be described thus: Antitrypanosomal activity against beta-galactosidase expressing nifurtimox-sensitive Trypanosoma cruzi Tulahuen CL2 infected in human MRC5 SV2 cells assessed as decrease in parasite burden after 168 hrs by spectrophotometric method. Type of experiment: functional, organism-based. To be noted: Tulahuen CL2, MRC-5 SV2, 168 h.

Experiment [4] has as its system Leishmania infantum. The experiment can be described thus: Antileishmanial activity against amastigote stage of Leishmania infantum MHOM/MA(BE)/67 infected in mouse primary peritoneal macrophages assessed as decrease in parasite burden after 120 hrs by Giemsa staining-based microscopic method. Particulars: MHOM/MA(BE)/67, 120 h. Type of experiment: functional, organism-based.

Experiment [5] deals with Plasmodium falciparum. Nature of the experiment: Antiplasmodial activity against chloroquine-resistant Plasmodium falciparum K1 infected in human O-positive erythrocytes assessed as decrease in parasitaemia after 72 hrs by NBT dye-based spectrophotometric method. Type of experiment: functional, organism-based. To be noted: K1, 72 h.
Experiment [6] is described as follows: Cytotoxicity against human MRC5 SV2 cells assessed as decrease in cell viability after 72 hrs by resazurin dye-based fluorometric method. To be noted: MRC-5 SV2, 72 h.
Experiment [7] relates to Trypanosoma brucei brucei. Nature of the experiment: Antitrypanosomal activity against suramin-sensitive Trypanosoma brucei brucei Squib 427 infected in Swiss mouse assessed as reduction in parasitemia at 10 mg/kg administered first dose orally 1/2 hrs prior to infection followed by dosed intraperitoneally as qd for 5 days measured on day 4 of compound dosing by Giemsa staining-based microscopic method relative to control. Format: functional. Further details: scale not given: the % may be the effect or the level left. Put shortly:
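Female Swiss mice, 6 per group, were infected IP with about 1×10⁴ trypanosomes on day 0. The first dose was given orally ½ h before infection, then IP for 5 days, in DMSO, DMSO/PEG200 (1/50) or PBS for suramin. On day 4, tail-vein blood smears were Giemsa-stained and counted microscopically. Activity = 100 − (mean parasitemia treated/mean vehicle-infected control)×100.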

The subject of experiment [8] is Trypanosoma brucei brucei. Nature of the experiment: Antitrypanosomal activity against suramin-sensitive Trypanosoma brucei brucei Squib 427 infected in Swiss mouse assessed as increase in mouse survival at 10 mg/kg administered first dose orally 1/2 hrs prior to infection followed by dosed intraperitoneally as qd for 5 days measured on day 14 post infection. Type of experiment: functional, organism-based. In short, it runs like this:
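Female Swiss mice, 6 per group, were infected IP with about 1×10⁴ trypanosomes in 0.25 ml PBS-diluted donor blood on day 0. The first dose was given orally ½ h before infection, then IP for 5 days. Vehicles were 100% DMSO or DMSO/PEG200 (1/50); suramin was formulated in PBS. Mortality was monitored daily, ill animals were euthanized, and survivors were counted on day 14 post-infection.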

Structures are written as SMILES. The source made the active and inactive calls. The calls are words filed in the database; no cut-off is given here. Bounds are passed on as bounds.

For orientation: IC50 means the concentration at which inhibition is half-maximal.

On to `Cc1cc(C)c(Nc2nc(Nc3ccc(C#N)cc3)nc(Nc3ccc(Nc4nc(Nc5ccc(C#N)cc5)nc(Nc5c(C)cc(C)cc5C)n4)cc3)n2)c(C)c1`, for which the IC50 in experiment [1] is 0.53 µM; in experiment [2], 0.02 µM; in experiment [3], > 64 µM; in experiment [4] it was > 64 µM; in experiment [5], > 64 µM; in experiment [6], > 64 µM.
Turning to `CO[C@H]1O[C@@H]2O[C@@]3(C)CC[C@H]4[C@H](C)CC[C@@H]([C@H]1C)[C@@]24OO3`, the IC50 in experiment [5] is 0.02 µM; in experiment [6], > 64 µM.
For the compound `O=C(Cn1ccnc1[N+](=O)[O-])NCc1ccccc1` [BENZNIDAZOLE], the IC50 in experiment [3] is 2.56 µM; in experiment [6] it was > 64 µM.
For `CCN(CC)CCCC(C)Nc1ccnc2cc(Cl)ccc12` (stereo not drawn) [CHLOROQUINE], the IC50 in experiment [6] was > 64 µM.
Same read-out and setting: in the case of `Nc1nc(N)nc(Nc2ccc([As]3SCC(CO)S3)cc2)n1` (stereo not drawn) [MELARSOPROL] it was 7.4 µM; in that of `CCCCCCCCCCCCCCCCOP(=O)([O-])OCC[N+](C)(C)C` [MILTEFOSINE], > 64 µM.
On to `CC1CS(=O)(=O)CCN1/N=C/c1ccc([N+](=O)[O-])o1` (stereo not drawn) [NIFURTIMOX], for which the IC50 was 0.7 µM in experiment [3] and > 64 µM in experiment [6].
In the case of `Cc1ccc(C(=O)Nc2ccc(S(=O)(=O)O)c3cc(S(=O)(=O)O)cc(S(=O)(=O)O)c23)cc1NC(=O)c1cccc(NC(=O)Nc2cccc(C(=O)Nc3cc(C(=O)Nc4ccc(S(=O)(=O)O)c5cc(S(=O)(=O)O)cc(S(=O)(=O)O)c45)ccc3C)c2)c1` [SURAMIN], in experiment [6], the 50% inhibitory concentration (IC50) was > 64 µM. For the same compound, the Activity in experiment [7] is 100%. The result in experiment [8] was Active.
